Broadly, the EC50 is the concentration needed to bring the measured effect to its halfway point.

The structures appear in SMILES notation. Active and inactive are the calls of the source. The rule behind the calls is not given here. Where only a bound is given, the exact number is not on record here.

The source of these data is ChEMBL document CHEMBL1157643, “SAR and molecular mechanism study of novel acylhydrazone compounds targeting HIV-1 CA” (Bioorg Med Chem, 2010).

For the first data set, the system named is Simian immunodeficiency virus. Briefly: Antiviral activity against SIV-induced syncytium in human CEM174 cells assessed as inhibition of virus-induced cytopathogenicity after 5 days. It is filed as functional, organism-based. Conditions: CEM174, 120 h. The essentials:
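CEM174 cells at 1 × 10⁵ cells/mL in 96-well format, infected with 100 TCID₅₀ SIV per well alongside serial dilutions of compound. Incubated 5 days at 37 °C, 5% CO₂, humidified. Syncytium (giant cell) formation scored microscopically. EC₅₀ = concentration protecting cells 50% against SIV cytopathogenicity.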
A general note: Cytopathic effects are the visible damage that an infection or toxin causes in cultured cells.
As for `COc1ccc(C(=O)N[C@@H](Cc2c[nH]cn2)C(=O)N/N=C/c2ccc(Cl)cc2)cc1`, the EC50 was 3.27 µM.
Same read-out and setting: the same measure for `COc1ccc(C(=O)N[C@@H](Cc2ccc(O)cc2)C(=O)N/N=C/c2ccccc2)cc1`: 4.61 µM.
Take `COc1ccc(C(=O)N[C@@H](Cc2ccc(O)cc2)C(=O)N/N=C/c2ccc(C)cc2)cc1`: the EC50 was determined as 5.21 µM.
As to `COc1ccc(C(=O)N[C@@H](C)C(=O)N/N=C/c2ccccc2)cc1`, the half-maximal effective concentration (EC50) turned out to be 6.41 µM.
Still for that read-out and setting: the same measure for `CC[C@@H](C)[C@H](NC(=O)c1ccc(OC)cc1)C(=O)N/N=C/c1ccc(C)cc1`: 13.9 µM; for `CCC(C)[C@H](NC(=O)c1ccc(OC)cc1)C(=O)N/N=C/c1ccc(Cl)cc1` (mixture of isomers): 8.1 µM; for `COc1ccc(C(=O)N[C@@H](Cc2ccc(O)cc2)C(=O)N/N=C/c2ccco2)cc1`: 9.03 µM.
Still for that read-out and setting: the same measure for `COc1ccc(C(=O)N[C@@H](Cc2ccc(O)cc2)C(=O)N/N=C/c2ccc(Cl)cc2)cc1`: 14.9 µM; for `COc1ccc(/C=N/NC(=O)[C@H](Cc2c[nH]cn2)NC(=O)c2ccc(OC)cc2)cc1`: 0.41 µM; for `CC[C@@H](C)[C@H](NC(=O)c1ccc(OC)cc1)C(=O)N/N=C/c1ccccc1`: 7.65 µM.
Same read-out and setting: the same measure for `COc1ccc(C(=O)N[C@H](C(=O)N/N=C/c2ccc(Cl)cc2)[C@@H](C)O)cc1`: 4.98 µM; for `COc1ccc(C(=O)N[C@@H](Cc2ccc(O)cc2)C(=O)N/N=C/c2ccc(O)cc2)cc1`: 7.81 µM.

Tested on in the next data set: not listed separately
Briefly: Cytotoxicity against mock-infected human CEM174 cells after 5 days by MTT assay. As to conditions: read-out: TC50. It is filed as cell-based. The essentials: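 Uninfected CEM174 cells handled as in the antiviral assay (1 × 10⁵ cells/mL, compound dilutions, 5 days, 37 °C, 5% CO₂). Proliferation read by MTT reduction. TC₅₀ = concentration inhibiting cell proliferation by 50%.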
A general note: Tetrazolium assays rely on reduction of a dye to a coloured formazan, in cell work by metabolically active cells.
Consider `COc1ccc(C(=O)N[C@@H](Cc2c[nH]cn2)C(=O)N/N=C/c2ccc(Cl)cc2)cc1`, for which the CC50 at 120 h was above 100 µM.
Turning to `COc1ccc(C(=O)N[C@@H](Cc2ccc(O)cc2)C(=O)N/N=C/c2ccccc2)cc1`, the CC50 at 120 h is above 100 µM.
Still for that read-out and setting: the same measure for `COc1ccc(C(=O)N[C@@H](Cc2ccc(O)cc2)C(=O)N/N=C/c2ccc(C)cc2)cc1`: 41.1 µM.
With `COc1ccc(C(=O)N[C@@H](C)C(=O)N/N=C/c2ccccc2)cc1`, the CC50 at 120 h was above 100 µM.
Still for that read-out and setting: to `CC[C@@H](C)[C@H](NC(=O)c1ccc(OC)cc1)C(=O)N/N=C/c1ccc(C)cc1` belongs above 100 µM; to `CCC(C)[C@H](NC(=O)c1ccc(OC)cc1)C(=O)N/N=C/c1ccc(Cl)cc1` (mixture of isomers), above 100 µM; to `COc1ccc(C(=O)N[C@@H](Cc2ccc(O)cc2)C(=O)N/N=C/c2ccco2)cc1`, 30.6 µM.
`COc1ccc(C(=O)N[C@@H](Cc2ccc(O)cc2)C(=O)N/N=C/c2ccc(Cl)cc2)cc1`: the CC50 at 120 h was 40 µM.
Consider `COc1ccc(/C=N/NC(=O)[C@H](Cc2c[nH]cn2)NC(=O)c2ccc(OC)cc2)cc1`, for which the CC50 at 120 h was above 100 µM.
Same read-out and setting: the same measure for `CC[C@@H](C)[C@H](NC(=O)c1ccc(OC)cc1)C(=O)N/N=C/c1ccccc1`: 77.9 µM.
With `COc1ccc(C(=O)N[C@H](C(=O)N/N=C/c2ccc(Cl)cc2)[C@@H](C)O)cc1`, the CC50 at 120 h was above 100 µM.
On to `COc1ccc(C(=O)N[C@@H](Cc2ccc(O)cc2)C(=O)N/N=C/c2ccc(O)cc2)cc1`, for which the CC50 at 120 h is above 100 µM.

Tested on in the next data set: not listed separately
Briefly: Therapeutic index, TC50 for human CEM174 cells to EC50 for SIV-induced syncytium in human CEM174 cells. It is filed as cell-based. Conditions: read-out: TI. The essentials: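 Ratio TC₅₀/EC₅₀. TC₅₀ comes from the MTT proliferation assay in uninfected CEM174 cells. EC₅₀ comes from microscopic scoring of syncytia in CEM174 cells infected with 100 TCID₅₀ SIV per well. Both were run over 5 days at 37 °C, 5% CO₂.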
Take `COc1ccc(C(=O)N[C@@H](Cc2c[nH]cn2)C(=O)N/N=C/c2ccc(Cl)cc2)cc1`: the selectivity ratio is above 30.6.
Regarding `COc1ccc(C(=O)N[C@@H](Cc2ccc(O)cc2)C(=O)N/N=C/c2ccccc2)cc1`, the selectivity ratio was above 21.7.
For `COc1ccc(C(=O)N[C@@H](Cc2ccc(O)cc2)C(=O)N/N=C/c2ccc(C)cc2)cc1`, the selectivity ratio stood at 7.9.
For the compound `COc1ccc(C(=O)N[C@@H](C)C(=O)N/N=C/c2ccccc2)cc1`, the selectivity ratio is above 15.6.
For the compound `CC[C@@H](C)[C@H](NC(=O)c1ccc(OC)cc1)C(=O)N/N=C/c1ccc(C)cc1`, the selectivity ratio was above 7.2.
On the same count and under the same terms, the same measure for `CCC(C)[C@H](NC(=O)c1ccc(OC)cc1)C(=O)N/N=C/c1ccc(Cl)cc1` (mixture of isomers): above 12.3; for `COc1ccc(C(=O)N[C@@H](Cc2ccc(O)cc2)C(=O)N/N=C/c2ccco2)cc1`: 3.38.
On the same count and under the same terms, the same measure for `COc1ccc(C(=O)N[C@@H](Cc2ccc(O)cc2)C(=O)N/N=C/c2ccc(Cl)cc2)cc1`: 2.69; for `COc1ccc(/C=N/NC(=O)[C@H](Cc2c[nH]cn2)NC(=O)c2ccc(OC)cc2)cc1`: above 244; for `CC[C@@H](C)[C@H](NC(=O)c1ccc(OC)cc1)C(=O)N/N=C/c1ccccc1`: 10.2.
Same read-out and setting: to `COc1ccc(C(=O)N[C@H](C(=O)N/N=C/c2ccc(Cl)cc2)[C@@H](C)O)cc1` belongs above 20.1; to `COc1ccc(C(=O)N[C@@H](Cc2ccc(O)cc2)C(=O)N/N=C/c2ccc(O)cc2)cc1`, above 12.8.

The target in the next data set is Structural capsid protein (Human immunodeficiency virus 1) (UniProt Q76129). Briefly: Binding affinity to HIV1 capsid protein assessed as viral capsid assembly rate at 1 mM by ultraviolet spectrophotometry (RVb= 60.56 +/- 3.77 milliOD/min).
Structural capsid protein (Human immunodeficiency virus 1), sequence (Q76129 as listed by the source): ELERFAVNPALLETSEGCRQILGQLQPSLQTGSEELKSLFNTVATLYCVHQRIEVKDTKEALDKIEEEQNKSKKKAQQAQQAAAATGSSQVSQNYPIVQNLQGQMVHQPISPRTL
Conditions: not given
For `COc1ccc(C(=O)N[C@@H](Cc2c[nH]cn2)C(=O)N/N=C/c2ccc(Cl)cc2)cc1`, the Activity (milli optical density/minute) is 8.89.
Same read-out and setting: to `COc1ccc(C(=O)N[C@@H](Cc2ccc(O)cc2)C(=O)N/N=C/c2ccccc2)cc1` belongs 32.5.
Take `COc1ccc(C(=O)N[C@@H](Cc2ccc(O)cc2)C(=O)N/N=C/c2ccc(C)cc2)cc1`: the Activity (milli optical density/minute) is 20.4.
Take `CC[C@@H](C)[C@H](NC(=O)c1ccc(OC)cc1)C(=O)N/N=C/c1ccc(C)cc1`: the Activity (milli optical density/minute) was 33.4.
The same measure, in the same setting: to `CCC(C)[C@H](NC(=O)c1ccc(OC)cc1)C(=O)N/N=C/c1ccc(Cl)cc1` (mixture of isomers) belongs 10.2; to `COc1ccc(C(=O)N[C@@H](Cc2ccc(O)cc2)C(=O)N/N=C/c2ccco2)cc1`, 19.1.
In the case of `COc1ccc(C(=O)N[C@@H](Cc2ccc(O)cc2)C(=O)N/N=C/c2ccc(Cl)cc2)cc1`, the Activity (milli optical density/minute) was found to be 24.3.
`COc1ccc(/C=N/NC(=O)[C@H](Cc2c[nH]cn2)NC(=O)c2ccc(OC)cc2)cc1`: the Activity (milli optical density/minute) worked out at 3.58.
Consider `CC[C@@H](C)[C@H](NC(=O)c1ccc(OC)cc1)C(=O)N/N=C/c1ccccc1`, for which the Activity (milli optical density/minute) was 25.4.
As to `COc1ccc(C(=O)N[C@H](C(=O)N/N=C/c2ccc(Cl)cc2)[C@@H](C)O)cc1`, the Activity (milli optical density/minute) turned out to be 49.5.
On to `COc1ccc(C(=O)N[C@@H](Cc2ccc(O)cc2)C(=O)N/N=C/c2ccc(O)cc2)cc1`, for which the Activity (milli optical density/minute) was determined as 8.77.

The next data set has the same target. Briefly: Binding affinity to HIV1 capsid protein assessed as inhibition of viral capsid assembly at 1 mM after 600 mins by turbidity-based ultraviolet spectrophotometry.
Conditions: not given
With `CC[C@@H](C)[C@H](NC(=O)c1ccc(OC)cc1)C(=O)N/N=C/c1ccc(C)cc1`, the inhibition result was “inactive”.
Consider `COc1ccc(C(=O)N[C@@H](Cc2ccc(O)cc2)C(=O)N/N=C/c2ccc(Cl)cc2)cc1`, for which the inhibition result is “inactive”.
On to `COc1ccc(/C=N/NC(=O)[C@H](Cc2c[nH]cn2)NC(=O)c2ccc(OC)cc2)cc1`, for which the inhibition result is “Active”.
